Assay results of several laboratories.
Target: Mu-type opioid receptor (Oprm1, Rattus norvegicus, UniProt P33535)

SMILES | read-out | technique | notes | Ki [nM]
Cc1cc(O)cc(C)c1C[C@H](N)C(=O)N[C@H](CCCNC(=N)N)C(=O)N[C@@H](Cc1c(C)cccc1C(C)C)C(=O)N[C@@H](CCCCN)C(N)=O | ligand displacement | radioligand | cell membranes | 0.155
Cc1cc(O)cc(C)c1C[C@H](C)C(=O)N[C@@H]1C/C=C/CC[C@@H](C(N)=O)NC(=O)[C@H](Cc2ccccc2)NC(=O)[C@H](Cc2ccccc2)NC1=O | ligand displacement | radioligand | cell membranes | 323
CCCC[C@@H](NC(=O)[C@@H](N)Cc1c(C)cc(O)cc1C)C(=O)NCC(=O)N[C@@H](Cc1ccc(F)cc1)C(=O)N(C)CCC[C@@]1(c2ccc(F)cc2)OCc2cc(C#N)ccc21 | cell-free assay |  |  | 1
Cc1cc(O)cc(C)c1C[C@H](N)C(=O)N[C@H](CCCNC(=N)N)C(=O)N[C@@H](Cc1c[nH]c2ccccc12)C(=O)N[C@@H](CCCCN)C(N)=O | ligand displacement | radioligand | cell membranes | 0.0991
Cc1cc(O)cc(C)c1C[C@H](N)C(=O)N1CCc2ccc(Cc3cccc([N+](=O)[O-])c3)cc2C1 | ligand displacement | radioligand | cell membranes | 3.1
Cc1cc(O)cc(C)c1C[C@H](N)C(=O)N1Cc2ccccc2CC1C(=O)NCC(=O)NC(Cc1ccc(Cl)cc1)C(=O)N(C)CCC[C@@]1(c2ccc(F)cc2)OCc2cc(C#N)ccc21 (stereo in doubt) | cell-free assay |  |  | 35
C[C@@H](NC(=O)C[C@@H](N)Cc1ccc(O)cc1)C(=O)NCC(=O)N[C@@H](Cc1ccccc1)C(=O)NNC(=O)[C@H](Cc1ccccc1)NC(=O)CNC(=O)[C@@H](C)NC(=O)C[C@@H](N)Cc1ccc(O)cc1 | ligand displacement | radioligand |  | 62
Cc1cc(O)cc(C)c1C[C@H](N)C(=O)N1CCc2ccc(Cc3ccc(N)cc3)cc2C1 | ligand displacement | radioligand | cell membranes | 47
N=C(N)NCCC[C@@H]1NC(=O)[C@H](Cc2ccc(O)cc2)NC(=O)[C@@H](CCCCN)NC(=O)[C@@H](Cc2ccccc2)NC1=O | ligand displacement | radioligand | cell membranes | 171
Oc1cccc([C@]23CCC[C@H]([C@H]2O)N(CC=Cc2ccccc2)CC3)c1 | ligand displacement | radioligand |  | 0.74
Cc1ccccc1Cc1ccc2c(c1)CN(C(=O)[C@@H](N)Cc1c(C)cc(O)cc1C)CC2 | ligand displacement | radioligand | cell membranes | 2.5
C[C@@H](NC(=O)[C@@H](N)Cc1ccc(O)cc1)C(=O)NCC(=O)N[C@@H](Cc1ccccc1)C(=O)N(C)CCC[C@@]1(c2ccc(F)cc2)OCc2cc(C#N)ccc21 | cell-free assay |  |  | 88
Cc1cccc(C)c1C[C@H](NC(=O)[C@@H](CCCNC(=N)N)NC(=O)[C@@H](N)Cc1c(C)cc(O)cc1C)C(=O)N[C@@H](CCCCN)C(N)=O | ligand displacement | radioligand | cell membranes | 0.00935
Cc1cc(O)cc(C)c1C[C@H](N)C(=O)N1CCc2ccc(Cc3ccccc3N)cc2C1 | ligand displacement | radioligand | cell membranes | 2.1
